Data: PMC3808079 (Oncogene, 2012)
Ends that are not written are not given here.

How the values were obtained:
[1] = system: LN229 cells; assay: Cell viability assay; assay type: cell-based, human
[2] = target: T1, PIKE-A/Akt interaction (Homo sapiens, UniProt P31749+Q99490); assay: ELISA-based protein interaction assay; assay type: binding; conditions: peptide 10 μM; Figure 5c
[3] = system: LN229 cells; assay: Transwell; assay type: cell-based, human; conditions: synthetic peptide 50 μM, 16 h, Figure 6c
Outline: (§1)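 Cells (1 × 10^5/well) were seeded in six-well plates and treated with test peptides (50 μM) for 16 h. Invasion through Matrigel was measured in a transwell system (8 μm pore polycarbonate membrane). Mean±s.d. of 3–4 independent experiments; Student's t-test.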

[4] = system: LN-Z308 cells; assay: Cell viability assay; assay type: cell-based, human
Outline: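 Cells (5 × 10^3/well) grown in DMEM/10% FBS were seeded in 96-well plates. Next day, medium was replaced with fresh medium containing test peptides (50 μM) or vehicle, for 16 h at 37 °C. For combinations, cells got various concentrations of the test peptide with TMZ (25 μM) or BCNU (50 μM). Viability was read by MTT. Mean±s.d., 3–4 independent experiments; Student's t-test.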

[5] = target: T1, PIKE-A/Akt interaction; assay: In vitro binding assay, GST-PIKE-A; conditions: short synthetic peptides; Figure 5b
Outline: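 Purified recombinant GST-PIKE-A (a.a. 1–356) was bound to glutathione beads and incubated, with test peptides, with lysates of HEK293 cells transfected with HA-Akt, 3 h at 4 °C. Bead-bound proteins were run on 10% SDS-PAGE and immunoblotted with anti-HA. GST proteins were verified by Coomassie staining.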

[6] = system: LN-Z308 cells; assay: Transwell; assay type: cell-based, human; conditions: synthetic peptide 50 μM, 16 h, Figure 6c
Outline: as §1

[7] = system: LN229 cells; assay: Colony formation assay; assay type: cell-based, human; conditions: Figure 6e; for Colony numbers: drug alone, soft agar, 2 weeks
Outline: (§2)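 Soft-agar assay: 50 000 cells per well in 0.4% agar with 10% FBS in DMEM, plated over a 0.6% agar base, with test peptide, drug or vehicle. Combinations used various doses of the test peptide with TMZ or BCNU. Cells grew 2 weeks at 37 °C. Colonies were stained with MTT, counted and normalized to vehicle (%). Mean±s.d.; Student's t-test.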

[8] = system: LN-Z308 cells; assay: Colony formation assay; assay type: cell-based, human; conditions: for Colony numbers: drug alone, soft agar, 2 weeks
Outline: as §2

[9] = target: T1, PIKE-A/Akt interaction; assay type: binding
Outline: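 HEK293 cells were co-transfected with GST-PIKE-A and HA-Akt. After 40 h, lysates were collected and GST-PIKE-A was pulled down on glutathione beads in the presence of test peptides. Bound HA-Akt was detected by anti-HA immunoblot. GST-PIKE-A was verified with anti-GST-HRP.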

[10] = system: Akt signaling in LN-Z308 cells; assay: Immunoblotting of Akt phosphorylation and downstream signaling; assay type: cell-based, human; conditions: peptide-treated cell lysates, dose-dependent, immunoblot, Figure 7b
[11] = system: PIKE-A/Akt interaction in HEK293 cells; assay: GST pull-down from co-transfected HEK293 cells treated with synthetic peptides; assay type: cell-based; conditions: sp2 50 μM, Figure 5f
Outline: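 HEK293 cells were co-transfected with GST-PIKE-A and HA-Akt, then treated with 50 μM test peptide in culture medium for various times up to 24 h. GST-PIKE-A was pulled down on glutathione beads, and associated HA-Akt was detected by anti-HA immunoblot.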

[12] = system: LN-Z308 cells; assay: Cell migration, wound-healing assay; assay type: cell-based, human; conditions: synthetic peptide 50 μM, 10 h, Figure 6b
Outline: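 LN-Z308 monolayers were grown to confluence in six-well plates and scratched with a pipette tip, then washed to remove nonadherent cells. Medium containing test peptides (50 μM) or DMSO was added at 0 h, and cells were incubated 10 h. Wound area was imaged by light microscopy. % wound healed = 100-[(final area/initial area) × 100%]. Mean±s.d. of three or four independent experiments; Student's t-test.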

[13] = synthetic peptide 50 μM, 16 h, Figure 6a
[14] = sp2 various concentrations + TMZ 25 μM, 16 h, Figure 6d
[15] = various concentrations of sp2, 16 h, Figure 6d

T1 sequence (Q99490 1-836 isoform Q99490-2): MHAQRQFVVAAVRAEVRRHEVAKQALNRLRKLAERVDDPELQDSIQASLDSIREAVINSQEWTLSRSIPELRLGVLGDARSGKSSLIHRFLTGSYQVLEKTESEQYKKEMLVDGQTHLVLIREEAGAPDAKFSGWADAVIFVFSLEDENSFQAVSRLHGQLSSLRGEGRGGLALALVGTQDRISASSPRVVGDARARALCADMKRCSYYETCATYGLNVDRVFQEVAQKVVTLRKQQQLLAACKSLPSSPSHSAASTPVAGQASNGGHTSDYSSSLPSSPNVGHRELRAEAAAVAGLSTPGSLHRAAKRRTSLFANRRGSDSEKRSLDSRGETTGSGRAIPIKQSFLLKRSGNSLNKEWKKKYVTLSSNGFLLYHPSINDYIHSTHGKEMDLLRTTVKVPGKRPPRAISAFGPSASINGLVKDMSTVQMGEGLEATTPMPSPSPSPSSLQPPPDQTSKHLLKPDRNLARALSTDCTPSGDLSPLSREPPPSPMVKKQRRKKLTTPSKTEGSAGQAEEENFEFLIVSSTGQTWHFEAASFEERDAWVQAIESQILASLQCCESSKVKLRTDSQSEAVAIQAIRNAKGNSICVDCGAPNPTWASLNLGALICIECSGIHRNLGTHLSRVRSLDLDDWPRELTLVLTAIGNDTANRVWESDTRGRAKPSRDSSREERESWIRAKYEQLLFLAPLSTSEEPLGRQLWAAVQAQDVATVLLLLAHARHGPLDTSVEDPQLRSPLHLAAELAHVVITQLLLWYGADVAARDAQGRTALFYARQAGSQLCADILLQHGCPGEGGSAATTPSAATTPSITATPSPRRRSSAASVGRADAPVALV
T1 sequence (P31749 whole entry): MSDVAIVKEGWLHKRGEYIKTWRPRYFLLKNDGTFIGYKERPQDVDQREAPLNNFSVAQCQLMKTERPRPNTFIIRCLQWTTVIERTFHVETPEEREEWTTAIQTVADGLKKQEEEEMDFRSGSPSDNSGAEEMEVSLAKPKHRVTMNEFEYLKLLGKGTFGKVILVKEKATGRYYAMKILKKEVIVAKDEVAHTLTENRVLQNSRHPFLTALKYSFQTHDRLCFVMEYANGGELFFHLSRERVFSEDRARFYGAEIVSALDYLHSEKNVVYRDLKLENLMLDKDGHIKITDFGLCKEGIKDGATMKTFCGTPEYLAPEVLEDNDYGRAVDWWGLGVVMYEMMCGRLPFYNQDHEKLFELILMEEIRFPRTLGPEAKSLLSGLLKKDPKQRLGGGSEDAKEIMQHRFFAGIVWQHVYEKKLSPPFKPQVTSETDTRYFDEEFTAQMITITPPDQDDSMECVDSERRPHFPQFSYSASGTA

Compound: TGSYQ [sp6]
- Cell viability (MTT) [1, 13]: not in LN229 cells
- Disruption of the interaction between PIKE-A and Akt (ELISA, RLU) [2]: failed to block the PIKE-A/Akt interaction
- Invasive activity [3]: did not significantly affect
- Cell viability (MTT) [4, 13]: selectively decreased LN-Z308 cell viability
- Interaction between a fragment of PIKE-A (1–356 a.a.) and Akt [5]: decreased the interaction
- Invasive activity [6]: did not significantly affect

Compound: Cn1nnc2c(C(N)=O)ncn2c1=O [TMZ, temozolomide, reference compound]
- Colony numbers [7]: decreased the colony numbers
- Cell viability (MTT) ([1]; TMZ 25 μM, 16 h, Figure 6d): potently decreased
- Cell viability (MTT) ([1]; TMZ 25 μM, 24 h, compared with vehicle, Figure 4c): modest effect in repressing LN229 cell viability
- Colony numbers ([8]; Figure 6e): decreased the colony numbers
- Cell viability (MTT) ([4]; TMZ 25 μM, 16 h, Figure 6d): potently decreased

Compound: DARSGKSSLIHRFLTGSYQ [PP2]
- Inhibition of the PIKE-A/Akt interaction, GST pull-down ([9]; peptide up to 10 μM, Figure 2f): did not demonstrate an inhibitory effect
- Disruption of the interaction between PIKE-A and Akt (ELISA, RLU) [2]: failed to block the PIKE-A/Akt interaction

Compound: PELRLGVL [sp2]
- Inhibitory effect on the PIKE-A/Akt interaction, GST pull-down ([9]; GST pull-down as in Figure 2, Figure 5e): inhibited the binding
- Akt T308 and S473 phosphorylation [10]: diminished
- Colony formation inhibitory effect of TMZ and BCNU on co-treatment with sp2 ([7]; sp2 + TMZ or BCNU): additive trend also applied
- Cell viability (MTT), co-treatment of sp2 with TMZ [1, 14]: inhibitory trend was similar
- Cell viability (MTT) [1, 13]: not in LN229 cells
- Cell viability (MTT), sp2 alone [1, 15]: not as evident as in LN-Z308 cells
- Inhibition of PIKE-A binding to Akt at 24 h ([11]; 24 h in cell culture medium): lost its suppressive activity
- Time at which inhibition of PIKE-A binding to Akt was seen ([11]; time course): 4 h
- Time of peak inhibition of PIKE-A binding to Akt ([11]; time course): 16 h
- Invasive activity [3]: strongly inhibited the invasive activity
- Colony formation inhibitory effect of TMZ and BCNU on co-treatment with sp2 ([8]; 50 μM sp2 + TMZ or BCNU, Figure 6e): substantially increased
- Colony formation, sp2 ([8]; summary statement of Figure 6): strongly inhibits
- Cell viability (MTT), co-treatment of sp2 with TMZ [4, 14]: additive effect
- Cell viability (MTT) [4, 13]: selectively decreased LN-Z308 cell viability
- Cell viability (MTT), sp2 alone [4, 15]: suppressive activity of sp2 on LN-Z308 cell viability, which occurred in a dose-dependent manner
- Cell migration [12]: strongly inhibits
- Interaction between a fragment of PIKE-A (1–356 a.a.) and Akt [5]: decreased the interaction
- Invasive activity [6]: strongly inhibited the invasive activity

Compound: DARSG [sp4]
- Akt T308 and S473 phosphorylation [10]: no effect on Akt phosphorylation
- Disruption of the interaction between PIKE-A and Akt (ELISA, RLU) [2]: failed to block the PIKE-A/Akt interaction
- Invasive activity [3]: did not significantly affect
- Cell viability (MTT) [4, 13]: no effect
- Interaction between a fragment of PIKE-A (1–356 a.a.) and Akt [5]: decreased the interaction
- Invasive activity [6]: did not significantly affect

Compound: LKKDPK [sp9]
- Interaction between a fragment of PIKE-A (1–356 a.a.) and Akt [5]: decreased the interaction

Compound: O=NN(CCCl)C(=O)NCCCl [BCNU, Carmustine, reference compound]
- Colony numbers [7]: decreased the colony numbers
- Cell viability (MTT) ([1]; BCNU 50 μM, 24 h, after 40 h plasmid transfection, Figure 4c): reduced cell viability regardless of peptide transfection
- Colony numbers ([8]; Figure 6e): decreased the colony numbers
